# In ChEMBL document CHEMBL5724801, “EUbOPEN Chemogenomics Library - Multiplex” (2024):
# Where “and” joins values, the source holds several entries; their conditions need not be identical. Identical values can stand only once.
# System: HEK-293T
# Assay: Multiplex assay against HEK293T
# Format: toxicity, cell-based
# Details: human
# How it was run: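 Tubulin, mitochondrial-mass and membrane-permeability phenotypes are per cents of healthy-nucleus cells. Cells were gated by CellPathfinder machine learning into Hoechst high-intensity objects or normal cells, normal cells into healthy, pyknosed or fragmented nuclei, and pyknosed cells into mitotic or apoptotic. Before that, live cells stained at seeding with Hoechst33342, BioTracker Green Microtubule Cytoskeleton Dye, MitoTracker Red and Annexin V Alexa Fluor 680 were imaged on a CQ1 microscope at 37°C and 5% CO2 after compound addition.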
# [1] = 12 h, 1 µM, compound concentration 1 uM
# [2] = 12 h, 10 µM, compound concentration 10 uM
# [3] = 24 h, 1 µM, compound concentration 1 uM
# [4] = 24 h, 10 µM, compound concentration 10 uM
# [5] = 48 h, 1 µM, compound concentration 1 uM
# [6] = 48 h, 10 µM, compound concentration 10 uM
smiles,measurement,setting,value
Cc1c(Cc2ccc3ccccc3n2)c2cc(F)ccc2n1CC(=O)O [TIMAPIPRANT],Population Apoptotic (%),[1],42%
same,Population Fragmented Nuclei (%),[1],7% and 6%
same,Population Healthy Nuclei (%),[1],80%
same,Population Hoechst High Intensity Objects (%),[1],10% and 7%
same,Population Membrane Permeable-Phenotype (%),[1],0%
same,Population Mitochondria Different-Phenotype (%),[1],36% and 55%
same,Population Mitotic Cells (%),[1],57%
same,Population Normal (%),[1],89% and 92%
same,Population Pyknosed Nuclei (%),[1],11% and 12%
same,Population Tubulin-Different-Phenotype (%),[1],20% and 16%
same,Total Cell Count,[1],394 and 280
same,Population Apoptotic (%),[2],32% and 33%
same,Population Fragmented Nuclei (%),[2],7% and 6%
same,Population Healthy Nuclei (%),[2],78%
same,Population Hoechst High Intensity Objects (%),[2],6% and 5%
same,Population Membrane Permeable-Phenotype (%),[2],0%
same,Population Mitochondria Different-Phenotype (%),[2],55% and 63%
same,Population Mitotic Cells (%),[2],67% and 66%
same,Population Normal (%),[2],93% and 94%
same,Population Pyknosed Nuclei (%),[2],14% and 15%
same,Population Tubulin-Different-Phenotype (%),[2],38% and 28%
same,Total Cell Count,[2],434 and 354
same,Population Apoptotic (%),[3],31% and 53%
same,Population Fragmented Nuclei (%),[3],10% and 7%
same,Population Healthy Nuclei (%),[3],81% and 83%
same,Population Hoechst High Intensity Objects (%),[3],4% and 5%
same,Population Membrane Permeable-Phenotype (%),[3],1% and 0%
same,Population Mitochondria Different-Phenotype (%),[3],20% and 38%
same,Population Mitotic Cells (%),[3],68% and 46%
same,Population Normal (%),[3],95% and 94%
same,Population Pyknosed Nuclei (%),[3],8%
same,Population Tubulin-Different-Phenotype (%),[3],15%
same,Total Cell Count,[3],516 and 381
same,Population Apoptotic (%),[4],32% and 37%
same,Population Fragmented Nuclei (%),[4],7% and 12%
same,Population Healthy Nuclei (%),[4],78% and 77%
same,Population Hoechst High Intensity Objects (%),[4],4% and 5%
same,Population Membrane Permeable-Phenotype (%),[4],0%
same,Population Mitochondria Different-Phenotype (%),[4],31% and 44%
same,Population Mitotic Cells (%),[4],67% and 62%
same,Population Normal (%),[4],95% and 94%
same,Population Pyknosed Nuclei (%),[4],13% and 10%
same,Population Tubulin-Different-Phenotype (%),[4],28% and 20%
same,Total Cell Count,[4],560 and 475
same,Population Apoptotic (%),[5],26% and 17%
same,Population Fragmented Nuclei (%),[5],13% and 15%
same,Population Healthy Nuclei (%),[5],78% and 76%
same,Population Hoechst High Intensity Objects (%),[5],2% and 3%
same,Population Membrane Permeable-Phenotype (%),[5],1% and 0%
same,Population Mitochondria Different-Phenotype (%),[5],9% and 25%
same,Population Mitotic Cells (%),[5],73% and 82%
same,Population Normal (%),[5],97% and 96%
same,Population Pyknosed Nuclei (%),[5],8%
same,Population Tubulin-Different-Phenotype (%),[5],6% and 12%
same,Total Cell Count,[5],799 and 566
same,Population Apoptotic (%),[6],33% and 36%
same,Population Fragmented Nuclei (%),[6],10% and 14%
same,Population Healthy Nuclei (%),[6],79% and 78%
same,Population Hoechst High Intensity Objects (%),[6],4%
same,Population Membrane Permeable-Phenotype (%),[6],1% and 0%
same,Population Mitochondria Different-Phenotype (%),[6],24% and 33%
same,Population Mitotic Cells (%),[6],66% and 63%
same,Population Normal (%),[6],95%
same,Population Pyknosed Nuclei (%),[6],9% and 6%
same,Population Tubulin-Different-Phenotype (%),[6],17% and 16%
same,Total Cell Count,[6],752 and 630
Cc1cccc(F)c1C(=O)Nc1cnc(-c2cc3c(cc2Cl)OC(F)(F)O3)cn1 [ZEGOCRACTIN],Population Apoptotic (%),[1],12.35% and 6.45%
same,Population Healthy Nuclei (%),[1],42.98% and 15.89%
same,Population Hoechst High Intensity Objects (%),[1],0.27% and 0%
same,Population Membrane Permeable-Phenotype (%),[1],0% and 4.17%
same,Population Mitochondria Different-Phenotype (%),[1],33.33% and 20.83%
same,Population Mitotic Cells (%),[1],87.65% and 93.55%
same,Population Normal (%),[1],99.73% and 100%
same,Population Pyknosed Nuclei (%),[1],44.63% and 82.12%
same,Total Cell Count,[1],364 and 151
same,Population Apoptotic (%),[2],18.42% and 16.15%
same,Population Fragmented Nuclei (%),[2],2.44% and 4.03%
same,Population Healthy Nuclei (%),[2],23.41% and 8.72%
same,Population Hoechst High Intensity Objects (%),[2],2.38% and 0%
same,Population Membrane Permeable-Phenotype (%),[2],0% and 7.69%
same,Population Mitochondria Different-Phenotype (%),[2],22.92% and 30.77%
same,Population Mitotic Cells (%),[2],81.58% and 83.85%
same,Population Normal (%),[2],97.62% and 100%
same,Population Pyknosed Nuclei (%),[2],74.15% and 87.25%
same,Population Tubulin-Different-Phenotype (%),[2],37.5% and 23.08%
same,Total Cell Count,[2],210 and 149
same,Population Apoptotic (%),[3],23.62% and 14.53%
same,Population Fragmented Nuclei (%),[3],12.53% and 3.66%
same,Population Healthy Nuclei (%),[3],61.82% and 25%
same,Population Hoechst High Intensity Objects (%),[3],0.4% and 0%
same,Population Membrane Permeable-Phenotype (%),[3],2.29% and 0%
same,Population Mitochondria Different-Phenotype (%),[3],10.78% and 21.95%
same,Population Mitotic Cells (%),[3],76.38% and 85.47%
same,Population Normal (%),[3],99.6% and 100%
same,Population Pyknosed Nuclei (%),[3],25.66% and 71.34%
same,Population Tubulin-Different-Phenotype (%),[3],10.78% and 17.07%
same,Population Apoptotic (%),[4],34.16% and 33.09%
same,Population Fragmented Nuclei (%),[4],0.76% and 3.75%
same,Population Hoechst High Intensity Objects (%),[4],0.75% and 0%
same,Population Membrane Permeable-Phenotype (%),[4],0%
same,Population Mitochondria Different-Phenotype (%),[4],52.48% and 27.78%
same,Population Mitotic Cells (%),[4],65.84% and 66.91%
same,Population Normal (%),[4],99.25% and 100%
same,Population Pyknosed Nuclei (%),[4],60.98% and 85%
same,Total Cell Count,[4],266 and 160
same,Population Apoptotic (%),[5],9.86% and 16.85%
same,Population Fragmented Nuclei (%),[5],5.17% and 0.94%
same,Population Healthy Nuclei (%),[5],80.45% and 57.08%
same,Population Hoechst High Intensity Objects (%),[5],0% and 0.47%
same,Population Membrane Permeable-Phenotype (%),[5],4.53% and 2.48%
same,Population Mitochondria Different-Phenotype (%),[5],22.67% and 22.31%
same,Population Mitotic Cells (%),[5],90.14% and 83.15%
same,Population Normal (%),[5],100% and 99.53%
same,Population Pyknosed Nuclei (%),[5],14.39% and 41.98%
same,Population Apoptotic (%),[6],30.82% and 29%
same,Population Fragmented Nuclei (%),[6],1.98% and 3.11%
same,Population Healthy Nuclei (%),[6],61.88% and 34.78%
same,Population Hoechst High Intensity Objects (%),[6],0.49% and 2.42%
same,Population Membrane Permeable-Phenotype (%),[6],2% and 0%
same,Population Mitochondria Different-Phenotype (%),[6],76.4% and 44.64%
same,Population Mitotic Cells (%),[6],69.18% and 71%
same,Population Normal (%),[6],99.51% and 97.58%
same,Population Pyknosed Nuclei (%),[6],36.14% and 62.11%
same,Total Cell Count,[6],406 and 165
